Measurements: ChEMBL document CHEMBL4715779, “In vivo effective dibenzo[b,d]furan-1-yl-thiazoles as novel PDE-4 inhibitors” (Bioorg Med Chem, 2016)
pIC50: −log10 of the molar value. Each block holds one compound with its values, some of them ahead of it.

Assays:
Rattus norvegicus [1] = assay: Antiinflammatory activity in Wistar rat model of LPS-induced uveitis assessed as reduction in infiltrating cells in aqueous humor at 10 ug/10ul/eye administered 24 hrs after LPS stimulation and measured after 1 hr by hemocytometry relative to control; type: functional; conditions: dose 10 µg
[2] = target: T1, 3',5'-cyclic-AMP phosphodiesterase 4B (Homo sapiens, UniProt Q07343); assay: Inhibition of human PDE4B using [3H]cAMP as substrate at 100 nM incubated for 5 mins followed by substrate addition and measured after 10 mins by scintillation proximity assay relative to control; conditions: time 15.0 min
Outline: (§1)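 Purified human PDE-4B2 in 50 mM Tris pH 7.4, 8.3 mM Mg2+, 1% DMSO final, enzyme converting 10–20% of substrate; 5 min pre-incubation at 37 °C, then 0.5 µM cAMP with ~50,000 cpm [3H]-cAMP for 10 min; stopped with yttrium silicate SPA beads containing 18 mM ZnSO4, read after >30 min settling. Background = no enzyme; IC50 from 8–10-point 4-parameter fit.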

Rattus norvegicus [3] = assay: Antiinflammatory activity in Sprague-Dawley rat model of LPS-induced COPD and asthma assessed as reduction in total cell count in BALF at 0.3 mg/kg, po administered 30 mins before LPS stimulation and measured after 6 hrs relative to control; type: functional; conditions: time 6.5 hrs
Mus musculus [4] = assay: Antiinflammatory activity in Swiss albino mouse model of LPS-induced sepsis assessed as reduction in TNFalpha production at 0.3 mg/kg, po administered 30 mins before LPS stimulation and measured after 90 min by ELISA relative to control; type: functional; conditions: 2 h, time 120 min
Outline: (§2)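 Female Swiss albino mice fasted 20 h with water, dosed orally in 0.5% Tween 80/0.25% CMC sodium; vehicle-only controls. 500 µg E. coli LPS (B4) in PBS i.p. 30 min later; retro-orbital bleed 90 min post-LPS, blood held overnight at 4 °C, serum TNF-α by mouse ELISA; % inhibition.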

Rattus norvegicus [5] = assay: Antiinflammatory activity in Wistar rat model of LPS-induced uveitis assessed as reduction in infiltrating cells in aqueous humor at 0.1 mg/kg, po administered 24 hrs after LPS stimulation and measured after 1 hr by hemocytometry relative to control; type: functional
[6] = Half life in Wistar rat at 10 mg/kg, po; type: ADME, organism-based; conditions: in vivo
[7] = Volume of distribution in Wistar rat at 5 mg/kg, iv; type: ADME, organism-based; conditions: in vivo
[8] = Clearance in Wistar rat at 5 mg/kg, iv; type: ADME, organism-based; conditions: in vivo
[9] = Initial concentration in Wistar rat at 5 mg/kg, iv; type: ADME, organism-based; conditions: in vivo
[10] = target: T1, 3',5'-cyclic-AMP phosphodiesterase 4B; assay: Inhibition of human PDE4B using [3H]cAMP as substrate incubated for 5 mins followed by substrate addition and measured after 10 mins by scintillation proximity assay; outline: as §1
PBMC [11] = assay: Inhibition of PDE-4 in human PBMC assessed as LPS-induced TNFalpha production at 1000 nM incubated for 15 mins followed by LPS stimulation and measured after 18 hrs by ELISA relative to control; conditions: time 1095.0 min
Outline: (§3)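 PBMC isolated from healthy volunteers' blood in cell preparation tubes, suspended in RPMI; 0.5 million cells/well pre-incubated with compound 15 min at 37 °C, then stimulated with E. coli LPS (B4) 1 µg/mL for 18 h at 37 °C, 5% CO2; medium TNF-α measured by ELISA.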

[12] = Tmax in Wistar rat at 10 mg/kg, po; type: ADME, organism-based; conditions: in vivo
Rattus norvegicus [13] = assay: Antiinflammatory activity in Sprague-Dawley rat model of LPS-induced COPD and asthma assessed as reduction in total cell count in BALF at 1 mg/kg, po administered 30 mins before LPS stimulation and measured after 6 hrs relative to control; type: functional; conditions: time 6.5 hrs
[14] = AUClast in Wistar rat at 5 mg/kg, iv; type: ADME, organism-based; set-up: dose 5 mg/kg; conditions: in vivo
Rattus norvegicus [15] = assay: Antiinflammatory activity in Wistar rat model of LPS-induced uveitis assessed as reduction in infiltrating cells in aqueous humor at 3 mg/kg, po administered 24 hrs after LPS stimulation and measured after 1 hr by hemocytometry relative to control; type: functional
[16] = Genotoxicity in Salmonella typhimurium TA100 in presence of rat liver S9 fraction at 0.039 to 5 mg by Ames test; type: toxicity, subcellular, Salmonella enterica subsp. enterica serovar Typhimurium; conditions: dose 0.039-5 mg
Outline: (§4)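 Ames reverse mutation test in S. typhimurium TA98 and TA100 with rat liver S9 activation, doses 0.039–5 mg/plate (eight levels); mutagenicity and cytotoxicity scored.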

Mus musculus [17] = assay: Antiinflammatory activity in Swiss albino mouse model of LPS-induced sepsis assessed as reduction in TNFalpha production at 3 mg/kg, po administered 30 mins before LPS stimulation and measured after 90 min by ELISA relative to control; type: functional; conditions: 2 h, time 120 min; outline: as §2
Rattus norvegicus [18] = assay: Antiinflammatory activity in Wistar rat model of LPS-induced uveitis assessed as reduction in infiltrating cells in aqueous humor at 1 mg/kg, po administered 24 hrs after LPS stimulation and measured after 1 hr by hemocytometry relative to control; type: functional
[19] = AUClast in Wistar rat at 10 mg/kg, po; type: ADME, organism-based; set-up: dose 10 mg/kg; conditions: in vivo
Rattus norvegicus [20] = assay: Antiinflammatory activity in Sprague-Dawley rat model of LPS-induced COPD and asthma assessed as reduction in total cell count in BALF at 30 mg/kg, po administered 30 mins before LPS stimulation and measured after 6 hrs relative to control; type: functional; conditions: time 6.5 hrs
Rattus norvegicus [21] = assay: Antiinflammatory activity in Sprague-Dawley rat model of LPS-induced COPD and asthma assessed as reduction in total cell count in BALF at 10 mg/kg, po administered 30 mins before LPS stimulation and measured after 6 hrs relative to control; type: functional; conditions: time 6.5 hrs
Rattus norvegicus [22] = assay: Antiinflammatory activity in Sprague-Dawley rat model of LPS-induced COPD and asthma assessed as reduction in total cell count in BALF at 3 mg/kg, po administered 30 mins before LPS stimulation and measured after 6 hrs relative to control; type: functional; conditions: time 6.5 hrs
Rattus norvegicus [23] = assay: Antiinflammatory activity in Sprague-Dawley rat model of LPS-induced COPD and asthma assessed as reduction in total cell count in BALF at 0.1 mg/kg, po administered 30 mins before LPS stimulation and measured after 6 hrs relative to control; type: functional; conditions: time 6.5 hrs
Rattus norvegicus [24] = assay: Antiinflammatory activity in Sprague-Dawley rat model of LPS-induced COPD and asthma assessed as reduction in neutrophil influx in BALF at 10 mg/kg, po administered 30 mins before LPS stimulation and measured after 6 hrs relative to control; type: functional; conditions: time 6.5 hrs
Rattus norvegicus [25] = assay: Antiinflammatory activity in Wistar rat model of LPS-induced uveitis assessed as reduction in infiltrating cells in aqueous humor at 0.5 mg/kg, po administered 24 hrs after LPS stimulation and measured after 1 hr by hemocytometry relative to control; type: functional
[26] = Genotoxicity in Salmonella typhimurium TA98 in presence of rat liver S9 fraction at 0.039 to 5 mg by Ames test; type: toxicity, subcellular, Salmonella enterica subsp. enterica serovar Typhimurium; conditions: dose 0.039-5 mg; outline: as §4
[27] = Half life in Wistar rat at 5 mg/kg, iv; type: ADME, organism-based; conditions: in vivo
[28] = Inhibition of PDE-4 in human PBMC assessed as LPS-induced TNFalpha production incubated for 15 mins followed by LPS stimulation and measured after 18 hrs by ELISA relative to control; outline: as §3
Mus musculus [29] = assay: Antiinflammatory activity in Swiss albino mouse model of LPS-induced sepsis assessed as reduction in TNFalpha production at 1 mg/kg, po administered 30 mins before LPS stimulation and measured after 90 min by ELISA relative to control; type: functional; conditions: 2 h, time 120 min; outline: as §2
PBMC [30] = assay: Inhibition of PDE-4 in human PBMC assessed as LPS-induced TNFalpha production at 100 nM incubated for 15 mins followed by LPS stimulation and measured after 18 hrs by ELISA relative to control; conditions: time 1095.0 min; outline: as §3
[31] = Oral bioavailability in Wistar rat at 10 mg/kg; type: ADME, organism-based; conditions: in vivo
[32] = Cmax in Wistar rat at 10 mg/kg, po; type: ADME, organism-based; set-up: route oral, dose 10 mg/kg; conditions: in vivo

T1 sequence (Q07343 whole entry): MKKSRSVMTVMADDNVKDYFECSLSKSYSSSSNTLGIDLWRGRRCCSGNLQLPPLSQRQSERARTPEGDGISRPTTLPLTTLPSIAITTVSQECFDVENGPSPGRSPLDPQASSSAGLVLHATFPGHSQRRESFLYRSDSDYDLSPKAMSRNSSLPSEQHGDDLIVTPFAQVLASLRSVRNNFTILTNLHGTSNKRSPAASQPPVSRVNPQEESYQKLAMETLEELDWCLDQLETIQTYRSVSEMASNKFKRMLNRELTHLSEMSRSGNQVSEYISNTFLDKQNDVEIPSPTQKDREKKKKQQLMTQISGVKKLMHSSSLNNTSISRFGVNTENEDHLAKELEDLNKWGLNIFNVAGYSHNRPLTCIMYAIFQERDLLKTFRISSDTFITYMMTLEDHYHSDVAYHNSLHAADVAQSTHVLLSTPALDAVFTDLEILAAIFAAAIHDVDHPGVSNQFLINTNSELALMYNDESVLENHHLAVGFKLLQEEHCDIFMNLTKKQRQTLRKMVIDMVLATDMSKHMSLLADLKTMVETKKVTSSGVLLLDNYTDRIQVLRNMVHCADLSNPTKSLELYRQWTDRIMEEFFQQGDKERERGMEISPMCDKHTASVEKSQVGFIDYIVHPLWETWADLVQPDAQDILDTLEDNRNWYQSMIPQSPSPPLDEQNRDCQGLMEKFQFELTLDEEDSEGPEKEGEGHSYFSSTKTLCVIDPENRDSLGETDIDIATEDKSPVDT

Compound: C[C@@H]1C[C@H]2[C@@H]3CCC4=CC(=O)C=C[C@]4(C)[C@@]3(F)[C@@H](O)C[C@]2(C)[C@@]1(O)C(=O)CO [DEXAMETHASONE]
inhibition (INH) (Rattus norvegicus [1]): 79.1%

inhibition [2]: 65.3%
half-life [6]: 5 h
Vd [7]: 1 L/kg
clearance [8]: 6.67 mL/min/kg
C0 [9]: 4000 ng/mL
pIC50 [10]: 7.20
Tmax [12]: 4.8 h
AUC(0-t) [14]: 13700 ng·h/mL
AUC(0-t) [19]: 11500 ng·h/mL
half-life [27]: 1.9 h
pIC50 [28]: 7.51
bioavailability [31]: 42%
Cmax [32]: 1400 ng/mL
Compound: O=C(NC1CCC(O)CC1)c1csc(-c2ccc(OC(F)F)c3oc4ccccc4c23)n1 (configuration not stated)
inhibition in vivo at 0.3 mg/kg (Rattus norvegicus [3]): 34.6%
inhibition in vivo at 0.3 mg/kg (Mus musculus [4]): 16.4%
inhibition in vivo at 0.1 mg/kg (Rattus norvegicus [5]): 43.6%
inhibition (PBMC [11]): 93.8%
inhibition in vivo at 1 mg/kg (Rattus norvegicus [13]): 60.7%
inhibition in vivo at 3 mg/kg (Rattus norvegicus [15]): 96.9%
Activity [16]: Non-Toxic
inhibition in vivo at 3 mg/kg (Mus musculus [17]): 82.2%
inhibition in vivo at 1 mg/kg (Rattus norvegicus [18]): 90.3%
inhibition in vivo at 30 mg/kg (Rattus norvegicus [20]): 78.7%
inhibition in vivo at 10 mg/kg (Rattus norvegicus [21]): 75.2%
inhibition in vivo at 3 mg/kg (Rattus norvegicus [22]): 70.9%
inhibition in vivo at 0.1 mg/kg (Rattus norvegicus [23]): 52.8%
inhibition in vivo at 10 mg/kg (Rattus norvegicus [24]): 58%
inhibition in vivo at 0.5 mg/kg (Rattus norvegicus [25]): 54.4%
Activity [26]: Non-Toxic
inhibition in vivo at 1 mg/kg (Mus musculus [29]): 34.2%
inhibition (PBMC [30]): 77.7%
